How the values were obtained:
[1] = Tmax in ICR mouse at 5 mg/kg, ip by LC-MS/MS analysis; assay type: ADME, organism-based; design: dose 5 mg/kg, route intraperitoneal; conditions: in vivo
Summary of the method: (§1)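 Male ICR mice (20–25 g) given the compound intraperitoneally or by gavage in 10% DMSO/PEG300. Three to four mice were sacrificed per time point and plasma collected from the vena cava. Plasma was precipitated with acetonitrile containing internal standard and analysed by LC-MS/MS. Noncompartmental analysis of mean concentration-time data: terminal t1/2 = ln2/λz; Tmax by inspection; n = 3/dose group.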

[2] = AUC (infinity) in ICR mouse at 5 mg/kg, ip by LC-MS/MS analysis; assay type: ADME, organism-based; design: time infinity, dose 5 mg/kg, route intraperitoneal; conditions: plasma
Summary of the method: (§2)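 Male ICR mice (5–6 weeks, 20–25 g), single doses of 1, 5 or 15 mg/kg in 10% DMSO/PEG300, given iv by tail vein, ip, or orally by gavage. Three to four mice per time point, euthanized under isoflurane, blood drawn from posterior vena cava. Plasma protein precipitated with acetonitrile containing internal standard, then LC-MS/MS (MRM m/z 388.2→192). Noncompartmental analysis of mean concentration-time data, AUCinf by trapezoidal rule with extrapolation, CL = dose/AUCinf, Cmax read from the curve. F = (AUCnon-iv × dose iv)/(AUCiv × dose non-iv). n = 3 per dose group.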

[3] = Cmax in ICR mouse at 15 mg/kg, ip by LC-MS/MS analysis; assay type: ADME, organism-based; design: dose 15 mg/kg, route intraperitoneal; conditions: in vivo; summary of the method: as §2
[4] = Bioavailability in ICR mouse at 15 mg/kg, ip by LC-MS/MS analysis; assay type: ADME, organism-based; conditions: in vivo; summary of the method: as §2
[5] = Cmax in ICR mouse at 1 mg/kg, po via gavage by LC-MS/MS analysis; assay type: ADME, organism-based; design: dose 1 mg/kg, route oral; conditions: in vivo; summary of the method: as §2
[6] = Terminal half life in ICR mouse at 5 mg/kg, po via gavage by LC-MS/MS analysis; assay type: ADME, organism-based; design: dose 5 mg/kg, route oral; conditions: in vivo, read-out: beta t1/2 (converted); summary of the method: as §1
[7] = Mean residence time (infinity) in ICR mouse at 5 mg/kg, po via gavage by LC-MS/MS analysis; assay type: ADME, organism-based; design: dose 5 mg/kg, route oral; conditions: in vivo; summary of the method: as §2
[8] = Tmax in ICR mouse at 5 mg/kg, po by LC-MS/MS analysis; assay type: ADME, organism-based; design: dose 5 mg/kg, route oral; conditions: in vivo
Summary of the method: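 Male ICR mice (5–6 weeks, 20–25 g) dosed by gavage in 10% DMSO in PEG300. Three to four mice per time point were euthanized under isoflurane and blood taken from the posterior vena cava. Plasma was acetonitrile-precipitated and analysed by LC-MS/MS (MRM m/z 388.2→192). Tmax read by visual inspection. F = (AUC_oral × dose_iv)/(AUC_iv × dose_oral), with AUC_inf by trapezoidal rule; n = 3/dose group.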

[9] = Terminal half life in ICR mouse at 15 mg/kg, po via gavage by LC-MS/MS analysis; assay type: ADME, organism-based; design: dose 15 mg/kg, route oral; conditions: in vivo, read-out: beta t1/2 (converted); summary of the method: as §1
[10] = Metabolic stability in mouse liver microsomes assessed as half life during phase 1 at 0.5 uM by LC-MS/MS analysis in presence of 3 mM NADPH and absence of UDPGA; assay type: ADME; conditions: read-out: alphat1/2
Summary of the method: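 Pooled liver microsomes at 1 mg/ml protein with 3 mM NADPH, 0.5 μM substrate in 65 mM potassium phosphate pH 7.4, 1% methanol, 37°C. Incubations stopped at 10, 20, 30, 60 and 90 min with ice-cold acetonitrile plus internal standard, then LC-MS/MS of parent remaining relative to time 0. Half-life from a two-parameter single exponential decay fit; n = 2 to 3.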

[11] = Metabolic stability in human liver microsomes assessed as half life during phase 1 at 0.5 uM by LC-MS/MS analysis in presence of 3 mM NADPH and absence of UDPGA; assay type: ADME; conditions: read-out: alphat1/2
Summary of the method: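 Pooled liver microsomes (1 mg/ml) incubated with 0.5 µM substrate and 3 mM NADPH in 65 mM potassium phosphate, pH 7.4, 1% methanol, at 37°C. The phase I+II set also had 5 mM UDPGA, 5 mM D-saccharolactone, 50 µg/ml alamethicin and 3 mM MgCl2. Stopped at 10–90 min with cold acetonitrile plus internal standard. Parent remaining by LC-MS/MS relative to time 0. t1/2 from a two-parameter single exponential decay fit; n = 2–3.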

[12] = Metabolic stability in mouse liver microsomes assessed as half life during phase 1 and 2 at 0.5 uM by LC-MS/MS analysis in presence of 3 mM NADPH and […] UDPGA; assay type: ADME; conditions: read-out: alphat1/2
Liver microsome = test: Drug metabolism in human liver microsomes assessed as (3-(1H-indol-2-yl)phenyl)(3,4,5-trimethoxyphenyl)methanol formation at 0.5 uM after 2 hrs by LC-MS/MS analysis in presence of 3 mM NADPH; assay type: ADME
Summary of the method: (§3)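 Pooled liver microsomes (1 mg/ml protein) incubated with 0.5 µM substrate and 3 mM NADPH in 65 mM potassium phosphate, pH 7.4, 1% methanol, at 37°C for 2 h. Stopped with ice-cold acetonitrile containing internal standard, centrifuged. Supernatant analysed by LC-MS/MS on a C18 column, 15-min gradient, with product ion scans for metabolite identification.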

[13] = Drug metabolism in mouse liver microsomes assessed as (3-(1H-indol-2-yl)phenyl)(3,4,5-trimethoxyphenyl)methanol formation at 0.5 uM after 2 hrs by LC-MS/MS analysis in presence of 3 mM NADPH; assay type: ADME; summary of the method: as §3
Liver = test: Drug level in mouse liver microsomes assessed as compound retention time treated with 0.5 uM I-387 after 2 hrs by LC-MS/MS analysis; assay type: ADME; summary of the method: as §3
[14] = Antitumor activity against human PC3 cells xenografted in nu/nu mouse assessed as decrease in tumor growth at 10 mg/kg, ip 2 days per week for weeks; assay type: functional; conditions: PC-3, ip, 48 h, route intraperitoneal
[15] = Antitumor activity against human MESSA/DX5 cells xenografted in nu/nu mouse assessed as decrease in tumor growth at 10 mg/kg, ip 2 days per week for weeks; assay type: functional; conditions: MES-SA/Dx5, ip, 48 h, route intraperitoneal
[16] = Mean residence time (infinity) in ICR mouse at 1 mg/kg, iv by LC-MS/MS analysis; assay type: ADME, organism-based; design: dose 1 mg/kg, route intravenous; conditions: in vivo; summary of the method: as §2
[17] = AUC (infinity) in ICR mouse at 1 mg/kg, iv by LC-MS/MS analysis; assay type: ADME, organism-based; design: time infinity, dose 1 mg/kg, route intravenous; conditions: plasma; summary of the method: as §2
[18] = Terminal half life in ICR mouse at 5 mg/kg, iv by LC-MS/MS analysis; assay type: ADME, organism-based; design: dose 5 mg/kg, route intravenous; conditions: in vivo, read-out: beta t1/2 (converted)
Summary of the method: (§4)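 Tail-vein injection in male ICR mice (5–6 weeks), vehicle 10% DMSO in PEG300. Serial terminal sampling of 3–4 mice per time point, with posterior vena cava blood. Plasma was acetonitrile-precipitated and measured by LC-MS/MS. Noncompartmental analysis of mean data: t1/2 = ln2/λz, CL = dose/AUC_inf, Vd_ss = CL × MRT_inf; n = 3/dose group.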

[19] = Cmax in ICR mouse at 5 mg/kg, iv by LC-MS/MS analysis; assay type: ADME, organism-based; design: dose 5 mg/kg, route intravenous; conditions: in vivo; summary of the method: as §2
[20] = AUC (infinity) in ICR mouse at 5 mg/kg, iv by LC-MS/MS analysis; assay type: ADME, organism-based; design: time infinity, dose 5 mg/kg, route intravenous; conditions: plasma; summary of the method: as §2
[21] = Terminal half life in ICR mouse at 15 mg/kg, iv by LC-MS/MS analysis; assay type: ADME, organism-based; design: dose 15 mg/kg, route intravenous; conditions: in vivo, read-out: beta t1/2 (converted); summary of the method: as §4
[22] = Clearance in ICR mouse at 15 mg/kg, iv by LC-MS/MS analysis; assay type: ADME, organism-based; design: dose 15 mg/kg, route intravenous; conditions: in vivo; summary of the method: as §2
[23] = Terminal half life in ICR mouse at 1 mg/kg, ip by LC-MS/MS analysis; assay type: ADME, organism-based; design: dose 1 mg/kg, route intraperitoneal; conditions: in vivo, read-out: beta t1/2 (converted); summary of the method: as §1

Tmax [1]: 5 min
AUC(0-inf) [2]: 3750 ng·h/mL
Cmax [3]: 4290 ng/mL
bioavailability [4]: 94%
Cmax [5]: 30 ng/mL
half-life [6]: 7.7 h
MRT inf [7]: 8.9 h
Tmax [8]: 0.5 h
half-life [9]: 7.9 h
half-life at 0.5 µM [10]: 0.617 h
half-life at 0.5 µM [11]: 0.4 h
half-life at 0.5 µM [12]: 0.65 h
Drug metabolism (Liver microsome): metabolite_detected
Drug metabolism [13]: metabolite_detected
Retention_time (Liver): 11.3 min
MRT inf [16]: 3 h
AUC(0-inf) [17]: 617 ng·h/mL
half-life [18]: 4.3 h
Cmax [19]: 2860 ng/mL
AUC(0-inf) [20]: 3950 ng·h/mL
half-life [21]: 8.9 h
clearance [22]: 19 mL/min/kg
half-life [23]: 8 h
SMILES: COc1cc(C(=O)c2cccc(-c3cc4ccccc4[nH]3)c2)cc(OC)c1OC
inhibition in vivo at 10 mg/kg [14]: 68%
inhibition in vivo at 10 mg/kg [15]: 76%
